We go through 75 sequences from the array DNA melting data of Ke et al. (doi:10.1101/2024.01.08.574731).

Series [1] is described as follows: folding enthalpy; higher = less favourable; fluorescence melt of hairpins on a sequencing array, two-state fit. As to conditions: sodium 0.088 M. In outline:
(§1)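 Library hairpins on a sequenced MiSeq flow cell carried annealed Cy3 and quencher oligos, and their Cy3 fluorescence was imaged in 50 mM Na-HEPES pH 8.0 with 25 mM NaCl, in 2.5 °C steps up to 60 °C. Signals were normalised to Cy3 before quenching and to control constructs. Melting temperature and folding enthalpy were obtained from bootstrapped two-state fits, combined by inverse-variance weighting across four replicates, and the fitted temperatures were then raised by 9.35 °C to match UV melts.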

The nature of series [2]: melting temperature; fluorescence melt of hairpins on a sequencing array, two-state fit, raised by 9.35 °C to match UV melts. As to conditions: sodium 0.088 M. A digest of the protocol:
as §1

GCGATAGGAAACTATTGC ((.((((....)))).)): the folding enthalpy in series [1] is -38.8 kcal/mol. Moreover, the Tm in series [2] was 45.6 °C.
Taken in the same sequence, the figures for GCGATAGTTCGC ((((....)))) were -21.8 kcal/mol and 50.4 °C.
Taken in the same sequence, the figures for GCGATATTTCGC ((((....)))) were -23.2 kcal/mol and 50.1 °C.
In the case of GCGATCATTCGC ((((....)))), the folding enthalpy in series [1] was -26.6 kcal/mol. Besides, the Tm in series [2] is 50.7 °C.
The like results for GCGATCCATCGC ((((....)))) were, in that order, -27.3 kcal/mol and 57.2 °C.
Taken in the same sequence, the figures for GCGATCCCGAAAGGGCGC (((..(((....)))))) were -20.6 kcal/mol and 56.3 °C.
Taken in the same sequence, the figures for GCGATCCTCGC ((((...)))) were -20.9 kcal/mol and 50.3 °C.
Take GCGATCGAAAGATAACGC ((((((....)))..))): the folding enthalpy in series [1] is -26.2 kcal/mol. Besides, in series [2], the Tm was 44.3 °C.
Taken in the same sequence, the figures for GCGATCGAAAGATACCGC ((((((....)))..))) were -23.8 kcal/mol and 37.2 °C.
Taken in the same sequence, the figures for GCGATCGAAAGATCACGC ((((((....)))..))) were -21.7 kcal/mol and 48.2 °C.
Taken in the same sequence, the figures for GCGATCGAAAGATGTCGC ((((((....)))..))) were -22.4 kcal/mol and 43 °C.
Turning to GCGATCGGTCGC ((((....)))), the folding enthalpy in series [1] was -31.6 kcal/mol. Moreover, in series [2], the Tm was determined as 48.5 °C.
The like results for GCGATCGTCGC ((((...)))) were, in that order, -20.2 kcal/mol and 45.9 °C.
Regarding GCGATGATCGC ((((...)))), the folding enthalpy in series [1] is -22.3 kcal/mol. Besides, the Tm in series [2] amounted to 46 °C.
Taken in the same sequence, the figures for GCGATGCCTCGC ((((....)))) were -20.5 kcal/mol and 50.4 °C.
GCGATGCGAAAGCATTGC ((.((((....)))).)): the folding enthalpy in series [1] was -43.9 kcal/mol. In addition, the Tm in series [2] is 68.7 °C.
The like results for GCGATGCGAAAGCCCCGC (((..((....))..))) were, in that order, -20.5 kcal/mol and 43.9 °C.
Regarding GCGATGCGTCGC ((((....)))), the folding enthalpy in series [1] was -20.1 kcal/mol. Besides, the Tm in series [2] came out at 64.5 °C.
The like results for GCGATGGGAAACTGTCGC ((((..(....)..)))) were, in that order, -47.3 kcal/mol and 49.2 °C.
Taken in the same sequence, the figures for GCGATGGTCGC ((((...)))) were -7.34 kcal/mol and 47.8 °C.
Taken in the same sequence, the figures for GCGATGTGTCGC ((((....)))) were -28.6 kcal/mol and 57 °C.
As to GCGATGTTTCGC ((((....)))), the folding enthalpy in series [1] is -22.9 kcal/mol. The Tm in series [2] was determined as 51.4 °C.
The like results for GCGATTACGAAAGTACGC (((..(((....)))))) were, in that order, -26 kcal/mol and 43.4 °C.
For the sequence GCGATTAGTCGC ((((....)))), in series [1], the folding enthalpy was -26.7 kcal/mol. For the same sequence, the Tm in series [2] was 51.4 °C.
Taken in the same sequence, the figures for GCGATTCATCGC ((((....)))) were -30.1 kcal/mol and 58.3 °C.
Taken in the same sequence, the figures for GCGATTCGAAAGAACCGC (((.(((....))).))) were -38.6 kcal/mol and 53.1 °C.
The like results for GCGATTCGTCGC ((((....)))) were, in that order, -28.4 kcal/mol and 54.5 °C.
Regarding GCGATTGAAAAATCGC ((((((....)))))), in series [1], the folding enthalpy is -40.7 kcal/mol. The Tm in series [2] came out at 64.8 °C.
Taken in the same sequence, the figures for GCGATTGCTCGC ((((....)))) were -14.3 kcal/mol and 52.5 °C.
The like results for GCGATTGGAAACGATTGC ((.((.(....).)).)) were, in that order, -26.7 kcal/mol and 36.4 °C.
The like results for GCGATTTCGAAAGAACGC (((..(((....)))))) were, in that order, -24.2 kcal/mol and 36.9 °C.
For GCGCAACGAAAGTTCGC (((.(((....)))))), the folding enthalpy in series [1] is -32 kcal/mol. In series [2], the Tm was determined as 54.9 °C.
The like results for GCGCAAGCGAAAGCTCGC (((..(((....)))))) were, in that order, -12.8 kcal/mol and 45.7 °C.
Taken in the same sequence, the figures for GCGCAAGGAAACTTGTGC ((.((((....)))).)) were -48.9 kcal/mol and 54.9 °C.
Taken in the same sequence, the figures for GCGCACCGAAAGGTTCGC (((.(((....))).))) were -40.3 kcal/mol and 61.4 °C.
As for GCGCACGAAAGTGAACGC ((((((....)))..))), the folding enthalpy in series [1] was -31.2 kcal/mol. For the same sequence, the Tm in series [2] is 54.5 °C.
As for GCGCACGAAAGTGGACGC ((((((....)))..))), in series [1], the folding enthalpy was -32.7 kcal/mol. In addition, the Tm in series [2] is 55.4 °C.
The like results for GCGCACGAAAGTGTCGC ((((((....))).))) were, in that order, -27.6 kcal/mol and 64.2 °C.
Taken in the same sequence, the figures for GCGCACGGAAACGCGCAC (.((.((....)).)).) were -13.7 kcal/mol and 52.4 °C.
Taken in the same sequence, the figures for GCGCAGCCGAAAGGCCGC (((..(((....)))))) were -16.7 kcal/mol and 57.9 °C.
Turning to GCGCAGCGAAAGCCTCGC (((..((....))..))), the folding enthalpy in series [1] is -8.27 kcal/mol. In series [2], the Tm was determined as 42.1 °C.
The like results for GCGCAGCGAAAGCGTCGC (((..((....))..))) were, in that order, -13.3 kcal/mol and 58.9 °C.
Taken in the same sequence, the figures for GCGCAGCGAAAGCTATGC ((..(((....)))..)) were -7.11 kcal/mol and 39.3 °C.
For the sequence GCGCAGCGAAAGCTCTGC ((..(((....)))..)), the folding enthalpy in series [1] was -7.6 kcal/mol. Besides, the Tm in series [2] was found to be 38.5 °C.
The like results for GCGCAGGCGAAAGCCCGC (((..(((....)))))) were, in that order, -16.7 kcal/mol and 60.1 °C.
Taken in the same sequence, the figures for GCGCAGGGAAACCTACGC (((.(((....))).))) were -39.9 kcal/mol and 50.1 °C.
Taken in the same sequence, the figures for GCGCAGGGAAACCTGCAC (.(((((....))))).) were -12.7 kcal/mol and 47.6 °C.
On to GCGCATGCGAAAGCACGC (((..(((....)))))), for which the folding enthalpy in series [1] was -13.7 kcal/mol. Besides, the Tm in series [2] is 54.6 °C.
The like results for GCGCATGGAAACACACGC (((..((....))..))) were, in that order, -19.4 kcal/mol and 29.6 °C.
The like results for GCGCCCCGAAAGGGCCGC (((.(((....))).))) were, in that order, -19.8 kcal/mol and 61.2 °C.
For GCGCCCGAAAGGGACGC ((((((....))).))), the folding enthalpy in series [1] was -27.1 kcal/mol. The Tm in series [2] turned out to be 68.1 °C.
The like results for GCGCCCGAAAGGGCACGC ((((((....)))..))) were, in that order, -13.4 kcal/mol and 63.3 °C.
Consider GCGCCCGAAAGGGGCCGC ((((((....)))..))), for which, in series [1], the folding enthalpy is -16.4 kcal/mol. Besides, the Tm in series [2] was 61.4 °C.
Turning to GCGCCGCCGAAAGGCCGC (((..(((....)))))), the folding enthalpy in series [1] was -15.2 kcal/mol. In addition, the Tm in series [2] is 56.3 °C.
Taken in the same sequence, the figures for GCGCCGCGAAAGCCCCGC (((..((....))..))) were -17.7 kcal/mol and 39 °C.
The like results for GCGCCGCGAAAGCCGTGC ((.(.((....)).).)) were, in that order, -20.5 kcal/mol and 52.1 °C.
The like results for GCGCCGCGAAAGCGAAGC ((..(((....)))..)) were, in that order, -32 kcal/mol and 64.8 °C.
In the case of GCGCCGCGAAAGCGATGC ((..(((....)))..)), in series [1], the folding enthalpy was -19.4 kcal/mol. Moreover, the Tm in series [2] is 60.8 °C.
The like results for GCGCCGCGAAAGCGCAGC ((..(((....)))..)) were, in that order, -14.1 kcal/mol and 59.8 °C.
GCGCCGCGAAAGCTCCGC (((..((....))..))): the folding enthalpy in series [1] was -16.8 kcal/mol. In addition, the Tm in series [2] turned out to be 44.9 °C.
Taken in the same sequence, the figures for GCGCCGGGAAACCAGCGC ((((.((....)).)))) were -44.5 kcal/mol and 59.1 °C.
The like results for GCGCCGTCGAAAGACCGC (((..(((....)))))) were, in that order, -23.1 kcal/mol and 50.8 °C.
The like results for GCGCGCCGAAAGGCCCGC (((.(((....))).))) were, in that order, -32.2 kcal/mol and 68.5 °C.
Turning to GCGCGCGAAAGCGCACGC ((((((....)))..))), the folding enthalpy in series [1] is -11.7 kcal/mol. The Tm in series [2] amounted to 67 °C.
The like results for GCGCGCGAAAGCGGTCGC ((((((....)))..))) were, in that order, -16.1 kcal/mol and 63.6 °C.
Taken in the same sequence, the figures for GCGCGGACGAAAGTCCGC (((..(((....)))))) were -5.59 kcal/mol and 63.7 °C.
Taken in the same sequence, the figures for GCGCGGCGAAAGCAGAGC ((.(.((....)).).)) were -25.1 kcal/mol and 63.8 °C.
On to GCGCGGCGAAAGCAGGGC ((.(.((....)).).)), for which the folding enthalpy in series [1] was -19.8 kcal/mol. In addition, the Tm in series [2] is 63.2 °C.
Taken in the same sequence, the figures for GCGCGGCGAAAGCAGTGC ((.(.((....)).).)) were -29.1 kcal/mol and 65.5 °C.
Taken in the same sequence, the figures for GCGCGGCGAAAGCATCGC (((..((....))..))) were -20.6 kcal/mol and 57.5 °C.
As for GCGCGGCGAAAGCCAGGC ((..(((....)))..)), the folding enthalpy in series [1] is -14.1 kcal/mol. Besides, in series [2], the Tm stood at 54.4 °C.
Taken in the same sequence, the figures for GCGCGGCGAAAGCCCGGC ((..(((....)))..)) were -12.8 kcal/mol and 59.7 °C.
For the sequence GCGCGGCGAAAGCCTGGC ((..(((....)))..)), in series [1], the folding enthalpy was -15.3 kcal/mol. In addition, the Tm in series [2] was determined as 47.9 °C.
Taken in the same sequence, the figures for GCGCGGCGAAAGCGACGC (((..((....))..))) were -15.2 kcal/mol and 63.2 °C.
The like results for GCGCGGCGAAAGCGGAGC ((.(.((....)).).)) were, in that order, -22.5 kcal/mol and 60.4 °C.
